Test results taken from PMC6936494 (Proceedings of the National Academy of Sciences of the …, 2019).
Entries after “also recorded” stand apart in the source; their conditions may differ. Where two headings read alike, the source gives them in different places.

How the values were obtained:
[1] = biological target: N-terminal domain of LiaX (Enterococcus faecalis); test: MST
[2] = biological target: N-terminal domain of LiaX (Enterococcus faecalis); test: MST; remark: listed apart in the source
full length LiaX = biological target: T1, full length LiaX (Enterococcus faecalis, UniProt Q834B6); test: LL-37 binding by microscale thermophoresis, amine reactive dye, full length LiaX; design: species or system Enterococcus faecalis S613
T1 sequence (Q834B6 1-533): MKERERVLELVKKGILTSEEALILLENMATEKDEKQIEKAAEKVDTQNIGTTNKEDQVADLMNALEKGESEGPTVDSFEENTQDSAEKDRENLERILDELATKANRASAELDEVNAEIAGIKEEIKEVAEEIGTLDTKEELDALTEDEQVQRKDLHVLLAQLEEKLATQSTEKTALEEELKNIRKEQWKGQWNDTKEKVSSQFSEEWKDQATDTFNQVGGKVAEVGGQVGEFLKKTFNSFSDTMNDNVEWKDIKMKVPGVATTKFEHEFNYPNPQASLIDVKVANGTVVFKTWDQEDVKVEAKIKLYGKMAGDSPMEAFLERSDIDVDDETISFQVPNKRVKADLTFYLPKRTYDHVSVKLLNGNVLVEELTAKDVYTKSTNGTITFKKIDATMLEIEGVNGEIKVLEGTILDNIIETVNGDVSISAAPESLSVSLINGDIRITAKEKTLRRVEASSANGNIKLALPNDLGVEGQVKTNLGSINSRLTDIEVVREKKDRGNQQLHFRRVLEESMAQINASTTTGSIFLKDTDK
How it was run: (§1)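 Recombinant LiaX (full length or N-terminal domain, His/SUMO-tagged) was expressed in E. coli BL-21 and nickel-column purified, then labeled with NT-647. Microscale thermophoresis ran at 25% LED power in 0.1 M phosphate buffer pH 7.4, 0.0027 M KCl, 0.137 M NaCl and 1 mM TCEP, with or without 5% DMSO. Fluorescence changes were recorded across increasing LL-37 variant concentrations to derive Kd.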

N-terminal LiaX = biological target: T2, N-terminal LiaX (Enterococcus faecalis, UniProt Q834B6); test: LL-37 binding by microscale thermophoresis, amine reactive dye, N-terminal LiaX; design: species or system Enterococcus faecalis S613
T2 sequence (Q834B6 1-277): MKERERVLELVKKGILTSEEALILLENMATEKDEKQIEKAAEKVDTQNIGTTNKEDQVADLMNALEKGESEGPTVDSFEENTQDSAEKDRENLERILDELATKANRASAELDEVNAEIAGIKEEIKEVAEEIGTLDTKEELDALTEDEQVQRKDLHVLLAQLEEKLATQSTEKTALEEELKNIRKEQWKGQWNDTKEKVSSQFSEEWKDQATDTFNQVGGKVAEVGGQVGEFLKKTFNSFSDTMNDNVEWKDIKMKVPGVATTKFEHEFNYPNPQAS
How it was run: as §1

[3] = biological target: T3, N-terminal domain of LiaX (Enterococcus faecalis, UniProt Q834B6); test: Microscale thermophoresis with His-tag specific dye, N-terminal domain of LiaX; type: binding, Enterococcus faecalis S613
T3 sequence (Q834B6 1-275): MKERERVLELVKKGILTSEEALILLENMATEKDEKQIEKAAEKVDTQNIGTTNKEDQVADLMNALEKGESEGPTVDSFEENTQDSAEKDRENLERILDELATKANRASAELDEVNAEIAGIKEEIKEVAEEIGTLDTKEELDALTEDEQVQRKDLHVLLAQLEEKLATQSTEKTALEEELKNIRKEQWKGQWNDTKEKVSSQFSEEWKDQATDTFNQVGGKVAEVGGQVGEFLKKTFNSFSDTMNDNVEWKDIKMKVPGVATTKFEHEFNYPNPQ

OG1RF and S613 = conditions: including against E. faecalis; ref [23], [24]; cited from earlier work
[4] = tested on: DAP-S E. faecalis strains; type: cell-based, Enterococcus faecalis
E. faecalis [5] = test: C. elegans infection assay with exogenous N-terminal LiaX; type: in vivo, Enterococcus faecalis; host Caenorhabditis elegans
How it was run: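 Recombinant N-terminal LiaX domain (His/SUMO-tagged) was expressed in E. coli BL-21 and nickel-column purified. Synchronized young adult worms (60–90) were infected with E. faecalis on BHI agar plus gentamicin (10 µg/mL). They were then moved to a liquid killing format (20% BHI broth, 80% M9W buffer) containing N-terminal LiaX at 0.1 to 500 nM, held at 25 °C, and deaths scored daily. Results come from 3 independent experiments, with Kaplan–Meier log-rank or 1-way ANOVA analysis.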

[6] = tested on: Staphylococcus aureus ATCC29213; test: DAP MIC by broth microdilution with exogenous LiaX or N-terminal LiaX, S. aureus; type: cell-based; conditions: 50 nM exogenous protein
E. faecalis strains = test: LL-37 killing assay; type: cell-based, Enterococcus faecalis; conditions: OG1RFΔliaR; 50 µg/ml LL-37, 2 h
E. faecalis [7] = test: Growth kinetics with LiaX; type: cell-based, Enterococcus faecalis; conditions: functional concentrations; 100 nM in BHI, OD600, 24 h
liaFSR and liaXYZ = test: qRT-PCR for liaFSR and liaXYZ expression; type: cell-based, Enterococcus faecalis; conditions: OG1RF

Molecule: human cathelicidin LL-37 (peptide)
- Kd [1]: 10.6 µM
- Kd [2]: 5.27 µM

Molecule: CC[C@H](C)[C@H](NC(=O)[C@H](CCCCN)NC(=O)[C@H](CCC(=O)O)NC(=O)[C@H](CCCCN)NC(=O)[C@H](CO)NC(=O)[C@H](CCCCN)NC(=O)[C@H](CCCNC(=N)N)NC(=O)[C@H](Cc1ccccc1)NC(=O)[C@H](Cc1ccccc1)NC(=O)[C@H](CC(=O)O)NC(=O)CNC(=O)[C@H](CC(C)C)NC(=O)[C@@H](N)CC(C)C)C(=O)NCC(=O)N[C@@H](CCCCN)C(=O)N[C@@H](CCC(=O)O)C(=O)N[C@@H](Cc1ccccc1)C(=O)N[C@@H](CCCCN)C(=O)N[C@@H](CCCNC(=N)N)C(=O)N[C@H](C(=O)N[C@H](C(=O)N[C@@H](CCC(N)=O)C(=O)N[C@@H](CCCNC(=N)N)C(=O)N[C@H](C(=O)N[C@@H](CCCCN)C(=O)N[C@@H](CC(=O)O)C(=O)N[C@@H](Cc1ccccc1)C(=O)N[C@@H](CC(C)C)C(=O)N[C@@H](CCCNC(=N)N)C(=O)N[C@@H](CC(N)=O)C(=O)N[C@@H](CC(C)C)C(=O)N[C@H](C(=O)N1CCC[C@H]1C(=O)N[C@@H](CCCNC(=N)N)C(=O)N[C@H](C(=O)N[C@@H](CCC(=O)O)C(=O)N[C@@H](CO)C(=O)O)[C@@H](C)O)C(C)C)[C@@H](C)CC)C(C)C)[C@@H](C)CC [LL-37]
- Kd (full length LiaX): 8.26 ± 0.28 µM
- Kd (N-terminal LiaX): 10.6 ± 0.43 µM
- Kd [3]: 5.27 ± 1.14 µM

Molecule: SSLLEKGLDGAKKAVGGLGKLGKDAVEDLESVGKGAVHDVKDVLDSVL [DCD-1L]
- binding affinity to N-terminal domain of LiaX ([3]; His-tag specific dye, DCD-1L tested up to 1,000 µM): no detectable binding affinity
- antimicrobial activity (OG1RF and S613): broad-spectrum antimicrobial activity, including against E. faecalis

B1: N-terminal LiaX: purified N-terminal LiaX (residues 1-277; His-tagged variant residues 1-275) (protein)
chain: T3 sequence (Q834B6 1-275)
modifications: labeled with a RED-tris-NTA his-tag specific dye (NanoTemper); left off: His6, C-terminal, kept
- increase in DAP MIC ([4]; OG1RF, 50 nM exogenous protein): over 8 fold
- protection against DAP ([4]; OG1RF, 1 to 100 nM N-terminal LiaX, up to 200 nM full-length LiaX): high level of protection to OG1RF in a concentration-dependent manner
- protection against DAP ([4]; OG1RFΔliaR, 50 nM exogenous protein): did not protect OG1RFΔliaR against DAP
- increase in DAP MIC ([4]; S613, 50 nM exogenous protein): over 8 fold
- virulence in C. elegans (E. faecalis [5]; OG1RF and S613, 100 nM purified N-terminal LiaX (Fig. 6), listed as N terminus of LiaX): more virulent; also recorded: increased virulence
- virulence in C. elegans, dose dependence (E. faecalis [5]; OG1RF or S613, 5-100 nM N-terminus LiaX): dose-dependent manner
- virulence in C. elegans (E. faecalis [5]; OG1RFΔliaR and TMΔliaR, exogenous N terminus of LiaX): did not, however, alter the virulence
- change in DAP MIC [6]: did not change under any condition
- protection from LL-37 killing (E. faecalis strains): did not protect OG1RFΔliaR from LL-37–mediated killing
- effect on growth of E. faecalis (E. faecalis [7]): no impact on the growth
- transcription of liaFSR and liaXYZ (liaFSR and liaXYZ; 50 nM protein without DAP, vs untreated): no effect on the levels of transcription
- LiaFSR activation relative to DAP alone or DAP with full-length LiaX (liaFSR and liaXYZ; N terminus of LiaX plus DAP): significantly higher and more pronounced
- transcription of liaFSR and liaXYZ (liaFSR and liaXYZ; protein plus subinhibitory DAP, listed as N terminus of LiaX): maximal activation of the LiaFSR cell envelope stress response; also recorded: highly up-regulated
